Reference: publication PMC8777244 (Biochemistry and Biophysics Reports, 2022)
Several values for one entry are separate records, joined by “and”; a condition that tells them apart may be missing. Identical values can stand only once. Entries after “also recorded” stand apart in the source; their conditions may differ. Each block holds one substance with its values, some of them ahead of it.

Legend:
[1] = test system: CaM; test: CaM/CMBD binding by Trp fluorescence
[2] = test system: NCaM; test: CMBD/NCaM binding by isothermal titration calorimetry; conditions: CMBD titrated into NCaM; 50 mM Tris, pH 7.5, 2 mM Ca^2+, 25 °C; mean ± SD
Method in brief: (§1)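 ITC was run on a VP-ITC at 25 °C in 50 mM Tris, 2 mM Ca²⁺, pH 7.5, with 0.15–0.25 M NaCl added for salt studies. Injections were 5 or 10 μL over 10 or 20 s, spaced 120 s. Heat of dilution (titrant into buffer) was subtracted. Data were fitted with a one-set-of-sites model. Back-titration used 250 μM CaM into 40 μM CMBD. Values are mean ± SD.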

[3] = test system: CaM; test: CaM interaction by size-exclusion chromatography; type: binding; conditions: D-CMBD with CaM; for Complex with CaM in SEC, Ca^2+: 0.2 M NaCl, 2 mM Ca^2+
Method in brief: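 HPLC size-exclusion used a Shodex KW802.5 column at 1.0 mL/min with 280 nm detection. Buffer was Tris, pH 7.5, with 0.2 M NaCl (range 0.2–0.5 M) plus 2 mM Ca²⁺ or 1 mM EDTA. Samples were filtered through 0.45 μm. MBP-DH constructs, alone or mixed with CaM or Dansyl-CaM, were compared with BSA. Collected fractions were assayed for Dansyl fluorescence.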

[4] = test system: CCaM; test: CMBD/CCaM binding by isothermal titration calorimetry; conditions: CMBD titrated into CCaM; 50 mM Tris, pH 7.5, 2 mM Ca^2+, 25 °C; mean ± SD
Method in brief: as §1

[5] = test system: CaM; test: CaM/CMBD binding by isothermal titration calorimetry
Method in brief: as §1

[6] = test system: CaM; test: CaM/CMBD binding by Trp fluorescence anisotropy; conditions: Ca^2+
Method in brief: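 Trp anisotropy of 1 μM CMBD peptide (residues 671–689) was recorded during CaM titration. Excitation was 280 or 295 nm, and excitation and emission slits were both 10 nm, with polarizers. Buffer was 50 mM Tris, pH 7.5, 2 mM Ca²⁺, at room temperature. Anisotropy values were fitted following earlier work. Values are mean ± SD of at least three runs.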

[7] = test system: CaM; conditions: Ca^2+-CaM; ref [11]; cited from earlier work
[8] = test system: D-CaM; test: CMBD binding to Ca^2+-D-CaM by fluorescence; conditions: CMBD added to 2 μM D-CaM, 50 mM Tris, 2 mM Ca^2+, pH 7.5
Method in brief: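 D-CaM (Dansyl-labelled calmodulin) was excited at 335 nm, with excitation and emission slits of 2 and 5 nm, on a temperature-controlled fluorometer. Emission spectra were followed during titration with MBP-fused Nox5 dehydrogenase (DH) constructs or CMBD peptide. Buffer was 50 mM Tris, pH 7.5, with 2 mM Ca²⁺. Fits of intensity changes followed earlier work. Each measurement was done at least three times using 2–3 protein batches.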

[9] = test system: CaM; conditions: ref [17]; cited from earlier work
[10] = test system: CaM; conditions: titration curve inflection point; ref [18]; cited from earlier work
[11] = Size-exclusion chromatography, oligomeric states; type: physicochemical
Method in brief: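 HPLC gel filtration of amylose-purified MBP-fused NOX5 dehydrogenase domain, run against CaM and BSA references. Column equilibrated in Tris pH 7.5 (50 mM per figure legends, 20 mM per methods) with 0.2 M NaCl (0.2–0.5 M range), plus 2 mM Ca²⁺ or 1 mM EDTA. Runs at 1.0 mL/min with 280 nm detection. 2 M urea added to partially dissociate oligomers. Species assigned by elution time.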

[12] = test system: CaM; test: CaM/D-CMBD binding by Dansyl fluorescence
Method in brief: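 N-terminally Dansyl-labelled Nox5β CMBD peptide (residues 671–689) was titrated with CaM at room temperature. Excitation was 335 nm, with 2/5 nm slits. Buffer was 50 mM Tris, pH 7.5, with 2 mM Ca²⁺ or 1 mM EDTA. Emission maxima and intensity changes were recorded and fitted following earlier work. Values are mean ± SD of at least three runs.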

[13] = test system: Nox5; conditions: peptide from the scaffold domain of Cav-1; ref [13]; cited from earlier work
[14] = test system: nitric oxide synthase; conditions: Cav-1p residues 82–101; ref [26]; cited from earlier work

Equivalents of CaM to saturate binding (intensity) ([1]; 330 nm, Ca^2+): one
Emission maximum, CaM-bound CMBD ([1]; Trp fluorescence upon addition of CaM, Ca^2+): 330 nm
Wavelength shift on CaM binding ([1]; Trp fluorescence, blue shift, Ca^2+): ~20 nm
Binding constant, ITC CMBD/NCaM [2]: (2.42 ± 1.21) x 10^6 M^-1
Binding constant, ITC CMBD/CCaM [4]: (9.50 ± 0.62) x 10^5 M^-1
nCaM/CMBD, ITC back-titration ([5]; 250 μM CaM into 40 μM CMBD, 25 °C): 0.56
Effect of NaCl on binding ([5]; 0.1 − 0.25 M NaCl): does not change significantly
Stoichiometry n[peptide]/Protein (nCMBD/CaM), ITC CaM/CMBD (back-titration) ([5]; converted from nCaM/CMBD, 250 μM CaM into 40 μM CMBD, 25 °C, mean ± SD): 1.79 and 1.79 ± 0.11
Cooperativity of CMBD binding ([5]; two CMBD peptides on half-domains of CaM): no cooperativity was observed
Molar ratio at saturation (anisotropy) ([6]; 1 μM CMBD with CaM): ~1.2
Trp anisotropy value (r), complexed with CaM (maximum) ([6]; 1 μM CMBD with CaM, emission 352 nm): 0.136
Trp anisotropy value (r), peptide alone ([6]; 1 μM CMBD, emission 352 nm): 0.0405
Substance: H2NRPDWSKVFQKVAAEKKGKVCOOH [CMBD]
CaM binding in the absence of Ca^2+ (CMBD) ([1]; Trp fluorescence, 50 mM Tris, pH 7.5, 1 mM EDTA): A similar finding using CMBD's Trp fluorescence was found in the absence of Ca^2+; also recorded: non-specific electrostatic interaction which is not biologically significant
Complex with CaM in SEC, Ca^2+ [3]: a stable Ca^2+-CaM/CMBD complex was formed in non-equilibrium system
ANS fluorescence decrease of CaM/CMBD [7]: ~3%
Intensity change, CMBD with D-CaM [8]: very small intensity; also recorded: small intensity change
Binding mode in crystal structure [9]: each of the two CMBD peptides is bound in the cleft formed in half-domain
Ka, previous estimate [10]: 4e+07 M⁻¹
Stoichiometry, previous estimate [10]: near unity stoichiometry

SEC elution time, EDTA / apo ([11]; KW802.5 column, 1.0 mL/min, 0.2 M NaCl, 1 mM EDTA, pH 7.5): 25.67 min
SEC elution time, Ca^2+ ([11]; KW802.5 column, 1.0 mL/min, 0.2 M NaCl, 2 mM Ca^2+, pH 7.5): 29.31 min
Stoichiometry n[Peptide]/[Protein], CaM/D-CMBD ([12]; 2 μM D-CMBD titrated with CaM, Dansyl fluorescence, 50 mM Tris, pH 7.5, 2 mM Ca^2+, room temperature, mean ± SD): 2.11 and 2.11 ± 0.11
Dansyl emission maximum, D-CMBD alone ([12]; Ca^2+): 550 nm
Dansyl emission maximum, D-CMBD with CaM ([12]; Ca^2+): 518 nm
Dansyl intensity increase on CaM binding ([12]; Ca^2+): ~8 fold
Binding affinity in the absence of Ca^2+ ([12]; absence of Ca^2+ (EDTA), estimated, diminished in a higher ionic strength): ~10^5 M^-1
Substance: H2NRPDWSKVFQKVAAEKKGKVCOOH [D-CMBD]
Dansyl fluorescence in CaM fraction, absence of Ca^2+ ([3]; 1 mM EDTA): No Dansyl fluorescence was found in the CaM fractions
Complex with CaM in SEC, Ca^2+ [3]: complexed with Ca^2+-CaM when a large excess of CaM was included

Substance: Bovine serum albumin (BSA): Bovine serum albumin, SEC standard [reference compound]
SEC elution time, BSA monomer ([11]; 50 mM Tris, pH 7.5, 0.2 M NaCl, 66 kDa): 8.57 min
SEC elution time, BSA dimer ([11]; 50 mM Tris, pH 7.5, 0.2 M NaCl, 132 kDa): 7.76 min
SEC elution time, BSA trimer ([11]; 50 mM Tris, pH 7.5, 0.2 M NaCl, 198 kDa): 7.23 min

Substance: hemoglobin [reference compound]
SEC elution time, reference protein ([11]; 0.2 M NaCl, same settings): 9.51 min

Substance: Cav-1P: peptide from the scaffold domain of Cav-1 (residues 82–101) (DGIWKASFTTFTVTKYWFYR; UniProt Q03135 82-101, looked up, fragment)
Effect on Nox5's superoxide-generating activity [13]: inhibit the Nox5's superoxide-generating activity
Effect on NO production [14]: inhibits the NO production
